Source: PubChem BioAssay
An excerpt weighted towards active compounds, which were near 2% of everything screened.
XiGFP reactiv = activators of X-chromosome reactivation in mouse fibroblasts. XiGFP mouse fibroblasts, % GFP-positive cells imaging, 3 d; cells co-treated with 5-aza-dC sensitizer; scaled so ellipticine positive control = 100%. activation, % at 7.58 µM. 360,000 compounds, 0.055% hits. AID 743238;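 active = mean normalized replicate activation at least 10% and every replicate at or above 10%; inconclusive = only one of the two criteria met; inactive = mean below 10% and not all replicates reach 10%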;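 note: 0% = median of on-plate neutral control wells and 100% = ellipticine 6 µM median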
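assay system = SV40-immortalized XiGFP fibroblast cells, line 68-5-11 | buffer or medium = DMEM plus 5-aza-dC sensitizer | doses = single-point pinned compound dosing | times = 3-day compound exposure, then 15 min fixation at room temperature | benchmarks = positive control ellipticine, 6 µM final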
RAD54 inh = inhibitors of human RAD54 branch migration | RAD54 Holliday junction branch migration, FAM/BHQ fluorescence | AID 602329 | Q92698 | 360,000 compounds, 0.14% hits | inhibition, % at 10.4 µM;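 active = mean normalized replicate activity at least 40 and at least half of replicates scoring 40 or more; inconclusive = only one of the two criteria met; inactive = mean below 40 and under half of replicates reaching 40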;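 note: 0% = median of neutral control wells and 100% = median of positive control wells; inhibitors cause a drop in the FAM fluorescence signal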
E-sel inducer = E-selectin induction on HUVECs | 260,000 compounds, 0.37% hits | HUVEC E-selectin immunofluorescence imaging; normalized: neutral wells 0, TNF-alpha wells 100 | activation, % at 7.58 µM;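 active = mean E-selectin-positive cell signal at least 10% of the positive control, reached in at least 60% of replicates, without over 20% cell loss; inconclusive = no rule given, readout overlaps actives, possibly toxicity-flagged; inactive = the rest, including those meeting only one limit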
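System: HUVEC, human umbilical vein endothelial cells; quantity: 3,000 cells/well; buffer or medium: EGM-2 medium, gelatin-coated wells; dosing: single-point compound dose; detection: immunofluorescence imaging; evaluation: % PE-positive cells; benchmarks: TNF-alpha, DMSO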
PglD DTNB = inhibitors of Campylobacter jejuni PglD acetyltransferase; purified PglD enzyme, DTNB colorimetric CoA detection; inhibition, % at 12.5 µM; 360,000 compounds, 0.098% hits; AID 602405; in the data active = inhibition above about 16%, passing the limit was not always enough; inconclusive = no clear call, values can overlap the other calls
RAD52 anneal inh = blocks human RAD52 DNA annealing; P43351; inhibition, % at 18.7 µM; 360,000 compounds, 0.46% hits; recombinant RAD52 DNA annealing, FRET fluorescence;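 active = every replicate showing at least 50% inhibition; inconclusive = mean inhibition at least 50% but not in every replicate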
Target sequence (P43351 whole entry, looked up): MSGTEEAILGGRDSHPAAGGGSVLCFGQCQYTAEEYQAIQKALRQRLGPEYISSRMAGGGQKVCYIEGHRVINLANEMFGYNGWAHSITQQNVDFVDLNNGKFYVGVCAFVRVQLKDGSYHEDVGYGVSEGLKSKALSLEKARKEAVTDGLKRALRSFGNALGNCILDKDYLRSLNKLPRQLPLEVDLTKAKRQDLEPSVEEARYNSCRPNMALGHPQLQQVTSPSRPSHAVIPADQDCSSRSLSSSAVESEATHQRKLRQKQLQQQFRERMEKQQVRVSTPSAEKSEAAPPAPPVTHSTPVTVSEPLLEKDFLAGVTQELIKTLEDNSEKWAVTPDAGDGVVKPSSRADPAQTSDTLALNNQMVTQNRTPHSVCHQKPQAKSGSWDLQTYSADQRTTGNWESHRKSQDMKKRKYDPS
Ecoli rRNA inh = inhibits bacterial ribosomal RNA function over humanized ribosomes | GFP signal change (wild-type ribosome), % (test concentration not listed) | 350,000 compounds, 1.6% hits | E. coli WT GFP vs humanized-ribosome RFP mutants, fluorescence, 24 h; stronger effect = lower value; DMSO median 0, no signal -100 | AID 720706;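 active = significant combined selectivity score with lowered wild-type GFP, culture density cut under 30%, mutant RFP and density less affected; inactive = any of these conditions unmet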
* marks the source's active call; other numbers are inactive results; u = inconclusive; x = not tested or not shown.

SMILES	XiGFP reactiv	RAD54 inh	E-sel inducer	PglD DTNB	RAD52 anneal inh	Ecoli rRNA inh
CCOC(=O)c1cc2c(=Cc3ccc(N(C)C)cc3)c3ccccc3n2[n+]1C	0.0	x	138.7*	x	56.4*	-53.3
C[C@@H]1CCCCO[C@H](CN(C)C(=O)c2ccncc2)[C@H](C)CN([C@H](C)CO)C(=O)c2cc(NC(=O)CCC(F)(F)F)ccc2O1	0.2	2.2	-0.3	-2.5	x	1.3
CC(C)Cn1c(=O)c(C(=O)Nc2cnccn2)c(O)c2ccccc21	x	-5.5	x	0.5	x	x
COCC(=O)Nc1ccc2c(c1)[C@@H]1C[C@@H](CC(=O)NCCN3CCCCC3)O[C@H](CO)[C@@H]1O2	0.6	10.3	-0.1	0.2	21.8	2.1
O=C(O)/C=C/c1ccc([N+](=O)[O-])o1	0.0	x	x	x	-19.0	0.9
O=C(CNC(c1ccccc1)c1ccccc1)Nc1ccccc1Br	0.0	-5.4	4.1	-3.4	-19.7	-33.0*
COc1ccc2c(-c3ccccc3)cc(SCC(=O)N(C)C)nc2c1	0.1	x	4.2	x	-284.8	-48.8*
COc1ccc(/C=N/NC(=O)c2cc(C34CC5CC(CC(C5)C3)C4)[nH]n2)cc1OC	0.0	x	x	x	-6.5	4.2
Cc1ccccc1CNS(=O)(=O)c1ccccc1[N+](=O)[O-]	0.0	-8.5	x	2.7	-8.4	-28.2*
C[C@H](CO)N1C[C@H](C)[C@H](CN(C)Cc2ccccc2)OCCCC[C@H](C)Oc2ccc(NS(=O)(=O)c3ccc(F)cc3)cc2C1=O	0.0	-10.7	x	0.6	77.1*	3.1
Cc1cccc(N=C2NC(=O)/C(=C/c3cccn3C)S2)c1C	0.0	-4.6	2.3	-7.4	-66.1	-25.6*
O=C(NC1CCC1)[C@@H]1[C@@H](CO)[C@@H]2Cn3c(cccc3=O)[C@H]1N2CC1CCCC1	0.3	x	-0.5	x	-2.9	-3.6
O=C(NC(=S)Nc1ccc(Br)cn1)c1cncc(Br)c1	x	-1.9	x	-0.9	x	x
COCC(C)n1c(SCc2cc(=O)n3cc(C)ccc3n2)nc2ccccc2c1=O (stereo unspecified)	0.1	-2.8	x	-3.1	-10.5	-27.4*
CN(c1ccccc1)c1nc(N)c([N+](=O)[O-])c(N2CCCC2)n1	0.0	-2.8	1.7	-5.6	-10.9	-26.7*
O=C(CN1C(=O)c2ccccc2S1(=O)=O)NCCSCc1ccccc1Cl	x	-5.7	x	-3.6	-12.5	0.0
C[C@@H]1CN([C@H](C)CO)S(=O)(=O)c2ccc(-c3ccccc3)cc2O[C@H]1CN(C)S(C)(=O)=O	0.1	-9.4	57.6*	0.8	-0.5	1.0
CN1CCCCC(NC(=O)C23CC4CC(CC(C4)C2)C3)C1=O (stereo unspecified)	0.2	x	1.8	x	-46.2	7.8
C=CCn1c(Sc2ncc([N+](=O)[O-])s2)n[nH]c1=O	0.6	5.5	-1.2	1.5	-4.7	-28.4*
COc1ccc2c3c([nH]c2c1)[C@H](CO)N(CC1CC1)CC31CN(C(=O)c2cccc(F)c2)C1	0.3	x	-0.4	x	x	-5.6
COc1ccc(/C=C(\CC(=O)O)c2nc3ccccc3s2)cc1O	-0.1	-9.6	1.2	-1.2	-24.7	-25.2*
COc1ccc2[nH]c(=O)c(CN(C(C)=O)c3cc(C)ccc3C)cc2c1	0.0	6.9	0.4	-0.7	-0.2	5.1
CCOC(=O)N1CCN(C(=O)COc2cccc3c2CCN(Cc2ccccc2C)C3=O)CC1	0.3	x	x	x	x	x
O=C(NNC(=O)c1cc(-c2ccccc2)nc2ccccc12)Nc1cccc(Cl)c1	x	6.1	x	5.3	x	x
CN(c1ccccc1)S(=O)(=O)c1cccc(NC(=O)CCN2C(=O)C3CCCCC3C2=O)c1 (stereo unspecified)	0.0	4.6	0.3	-10.4	-10.0	-29.0*
COc1ccc(NC(=O)Nc2cccc3c2O[C@@H](CN(C)C(=O)NC2CCCCC2)[C@@H](C)CN([C@H](C)CO)C3=O)cc1	-1.0	3.5	38.2*	-3.1	-4.9	-4.1
C[C@H](CO)N1C[C@H](C)[C@@H](CN(C)S(C)(=O)=O)Oc2ccc(NC(=O)CCCCCC(=O)Nc3ccccc3N)cc2CC1=O	0.0	1.2	35.8*	2.9	-12.3	7.2
